Test results published in ChEMBL document CHEMBL4342503, “Diazabicyclooctane Functionalization for Inhibition of β-Lactamases from Enterobacteria” (2020).
The source made the active and inactive calls. The calls are words filed in the database; no cut-off is given here.

Assays:
Escherichia coli [1] = experiment: Antibacterial activity against Escherichia coli Top10 assessed as cefamandole MIC by CLSI protocol based method (reference value: 2 ug/ml); type: functional
Procedure, shortened: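 Broth microdilution in cation-adjusted Mueller-Hinton broth following CLSI. Strain carries a β-lactamase gene cloned in pTRC-99k (kanamycin marker); preculture in BHI with IPTG (500 μM) and kanamycin (50 μg/ml); IPTG (500 μM) also in plates to induce enzyme. β-Lactam MIC read with or without inhibitor at fixed 15 μM (4 μg/ml for avibactam; clavulanate 4 μg/ml). Median of five biological repeats from two independent experiments.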

Escherichia coli [2] = experiment: Antibacterial activity against Escherichia coli Top10 harboring TEM1 assessed as cefamandole MIC by CLSI protocol based method (reference value: 2048 ug/ml); type: functional
Escherichia coli [3] = experiment: Antibacterial activity against Escherichia coli Top10 without harboring KPC-2 assessed as aztreonam MIC by CLSI protocol based method (reference value: 0.5 ug/ml); type: functional
Escherichia coli [4] = experiment: Antibacterial activity against Escherichia coli Top10 harboring KPC-2 assessed as aztreonam MIC by CLSI protocol based method (reference value: 2048 ug/ml); type: functional
Escherichia coli [5] = experiment: Antibacterial activity against Escherichia coli Top10 without harboring CTX-M-15 assessed as amoxicillin MIC by CLSI protocol based method (reference value: 8 ug/ml); type: functional
Escherichia coli [6] = experiment: Antibacterial activity against Escherichia coli Top10 harboring CTX-M-15 assessed as amoxicillin MIC by CLSI protocol based method (reference value: 2048 ug/ml); type: functional
Escherichia coli [7] = experiment: Antibacterial activity against Escherichia coli Top10 without harboring AmpC assessed as cefotaxime MIC by CLSI protocol based method (reference value: 0.125 ug/ml); type: functional
Escherichia coli [8] = experiment: Antibacterial activity against Escherichia coli Top10 harboring AmpC assessed as cefotaxime MIC by CLSI protocol based method (reference value: 256 ug/ml); type: functional
Escherichia coli [9] = experiment: Antibacterial activity against Escherichia coli Top10 without harboring OXA-48 assessed as ertapenem MIC by CLSI protocol based method (reference value: < 0.03 ug/ml); type: functional
Escherichia coli [10] = experiment: Antibacterial activity against Escherichia coli Top10 harboring OXA-48 assessed as ertapenem MIC by CLSI protocol based method (reference value: 8 ug/ml); type: functional
[11] = Inhibition of TEM1 (unknown origin) expressed in Escherichia coli BL21 DE3 assessed as K2/Ki ratio using nitrocefin as substrate by spectrophotometry
Procedure, shortened: (§1)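 His-tagged enzymes expressed in E. coli BL21(DE3) (IPTG 0.5 mM, 16°C, 18 h), purified by Ni-NTA and size exclusion in 25 mM Tris-HCl pH 7.5, 300 mM NaCl. Carbamoylation k2/Ki from progress curves, reporter nitrocefin 100 μM, 20°C, 100 mM MES pH 6.4; inhibitor up to 100 μM; ≥6 curves, ≥2 independent experiments.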

[12] = Inhibition of KPC-2 (unknown origin) expressed in Escherichia coli BL21 DE3 assessed as K2/Ki ratio using nitrocefin as substrate by spectrophotometry; procedure, shortened: as §1
Enterobacter cloacae [13] = experiment: Inhibition of Enterobacter cloacae CTX-M-15 expressed in Escherichia coli BL21 DE3 assessed as K2/Ki ratio using nitrocefin as substrate by spectrophotometry; procedure, shortened: as §1
Enterobacter cloacae [14] = experiment: Inhibition of Enterobacter cloacae AmpC expressed in Escherichia coli BL21 DE3 assessed as K2/Ki ratio using nitrocefin as substrate by spectrophotometry; procedure, shortened: as §1
[15] = Inhibition of OXA-48 expressed in Escherichia coli BL21 DE3 assessed as K2/Ki ratio using CENTA as substrate by spectrophotometry
Procedure, shortened: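 OXA-48 expressed in E. coli BL21(DE3) (IPTG 0.5 mM, 16°C, 18 h), purified by Ni-NTA and size exclusion. Carbamoylation k2/Ki by spectrophotometric progress curves with CENTA 100 μM as reporter, 20°C, 100 mM MES pH 6.4; inhibitor up to 100 μM; ≥6 curves from ≥2 independent experiments.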

Bacteria = experiment: Inhibition of bacterial KPC-2 N132G mutant expressed in Escherichia coli BL21 DE3 assessed as K2/Ki ratio using nitrocefin as substrate by spectrophotometry; procedure, shortened: as §1
Enterobacter cloacae [16] = experiment: Inhibition of Enterobacter cloacae CTX-M-15 N132G mutant expressed in Escherichia coli BL21 DE3 assessed as K2/Ki ratio using nitrocefin as substrate by spectrophotometry; procedure, shortened: as §1

| Compound | MIC (Escherichia coli [1]) [µg/mL] | MIC (Escherichia coli [2]) [µg/mL] | MIC (Escherichia coli [3]) [µg/mL] | MIC (Escherichia coli [4]) [µg/mL] | MIC (Escherichia coli [5]) [µg/mL] | MIC (Escherichia coli [6]) [µg/mL] | MIC (Escherichia coli [7]) [µg/mL] | MIC (Escherichia coli [8]) [µg/mL] | MIC (Escherichia coli [9]) [µg/mL] | MIC (Escherichia coli [10]) [µg/mL] | Ratio [11] [M⁻¹ s⁻¹] | Ratio [12] [M⁻¹ s⁻¹] | Ratio (Enterobacter cloacae [13]) [M⁻¹ s⁻¹] | Ratio (Enterobacter cloacae [14]) [M⁻¹ s⁻¹] | Ratio [15] | Ratio (Bacteria) [M⁻¹ s⁻¹] | Ratio (Enterobacter cloacae [16]) [M⁻¹ s⁻¹] |
| --- | --- | --- | --- | --- | --- | --- | --- | --- | --- | --- | --- | --- | --- | --- | --- | --- | --- |
| O=C([O-])[C@H]1/C(=C/CO)O[C@@H]2CC(=O)N21.[Na+] [CLAVULANIC ACID (SODIUM)] | 2 | 2 | 0.5 | 512 | 8 | 2 | 0.0625 | 128 | < 0.03 | 8 | – | – | – | – | – | – | – |
| CN(C)Cc1cn(C[C@@H]2CC[C@@H]3CN2C(=O)N3OS(=O)(=O)[O-])nn1.[Na+] | 2 | 32 | 0.5 | 64 | 4 | 256 | 0.125 | 64 | < 0.03 | 8 | 780 | 120 | 29 | 20 | inactive | – | – |
| NC(=O)[C@@H]1CC[C@@H]2CN1C(=O)N2OS(=O)(=O)[O-].[Na+] [AVIBACTAM SODIUM] | 2 | 2 | 0.25 | 0.5 | 2 | 2 | 0.125 | 1 | < 0.03 | 0.5 | 88000 | 26000 | 130000 | 18000 | 980 M⁻¹ s⁻¹ | 53 | 70 |
| O=C1N2C[C@@H](CC[C@H]2Cn2cc(CN3CCOCC3)nn2)N1OS(=O)(=O)[O-].[Na+] | 2 | 8 | 0.25 | 32 | 8 | 64 | 0.125 | 128 | < 0.03 | 8 | 1200 | 190 | 100 | 31 | inactive | – | – |
| CC(C)(C)OC(=O)N1CCC(c2cn(C[C@@H]3CC[C@@H]4CN3C(=O)N4OS(=O)(=O)[O-])nn2)CC1.[Na+] | 2 | 256 | 0.25 | 2050 | 8 | 4100 | 0.125 | 128 | < 0.03 | 16 | 1700 | 830 | 230 | 29 | 210 M⁻¹ s⁻¹ | – | – |
| O=C(NC1CCNCC1)[C@@H]1CC[C@@H]2CN1C(=O)N2OS(=O)(=O)[O-].[Na+] | 2 | 4 | 0.25 | 0.5 | 2 | 16 | 0.125 | 0.25 | < 0.03 | 8 | 43000 | 10000 | 960 | 15000 | inactive | – | – |
| COCc1cn(C[C@@H]2CC[C@@H]3CN2C(=O)N3OS(=O)(=O)[O-])nn1.[Na+] | 2 | 16 | 0.5 | 512 | 8 | 256 | 0.125 | 128 | < 0.03 | 16 | 830 | 18 | 120 | 15 | inactive | – | – |
| O=C1N2C[C@@H](CC[C@H]2Cn2nccn2)N1OS(=O)(=O)[O-].[Na+] | 2 | 16 | 0.5 | 512 | 4 | 512 | 0.125 | 32 | < 0.03 | 8 | 2600 | 350 | 120 | 200 | 150 M⁻¹ s⁻¹ | – | – |
